Activity calls are given as the source filed them. No cut-off for these calls is given here.
What was measured:
Quadruplex DNA [1] = assay: Stabilization of 5'-FAM/3'-TAMRA labelled AR3 G-quadruplex oligonucleotide (unknown origin) assessed as change in melting temperature t1/2 at 1 uM after 16 hrs in presence of 100 mM K+ by FRET assay; type: nucleic-acid assay
Procedure, shortened: (§1)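 FRET melting: FAM/TAMRA dual-labelled oligos (0.25 μM) folded in 10 mM lithium cacodylate pH 7.4 with 100 mM KCl (95 °C 5 min, cooled 4 h); ligand added at 1 μM final, 16 h room temperature. FAM emission followed 30−95 °C at 1 °C/min; curves normalized 0 to 1, T1/2 at 0.5 fraction.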

Quadruplex DNA [2] = assay: Stabilization of AR G-quadruplex oligonucleotide in human 22Rv1 cells assessed as regulation of ERBB2 mRNA expression at IC50 after 48 hrs by RT-PCR analysis; type: cell-based
Procedure, shortened: (§2)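 Transcripts quantified by TaqMan real-time PCR with RNaseP as normalizer; relative quantity versus untreated cells by the 2−ΔΔCt method. Panel genes measured with a 92-gene cancer-mechanism TaqMan array.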

CWR22R [3] = assay: Effect on JUN mRNA expression in human 22Rv1 cells at IC50 after 48 hrs by RT-PCR analysis; type: functional, cell-based; procedure, shortened: as §2
[4] = (§3) Stabilization of TTTTTAGTGAGAGTGAGAGAGAGAGTGAGAGTGAGAGTGATTTTTCTGCATATAAGCAGCTGCTTTTTGCC DNA (unknown origin) assessed as inhibition of polymerase progression at G4 site by measuring reduction in full length amplified product using GGCAAAAAGCAGCTGCTTATATGCAG as primer at 12.5 to 200 nM after 30 mins in presence of 5'-end labeled [gamma32P]ATP by phosphorimaging based taq polymerase stop assay
Procedure, shortened: (§4)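 Primer 5′-labeled with [γ-32P]ATP by T4 polynucleotide kinase, 37 °C, 30 min. Labeled primer (72 nM final) annealed to template (36 nM final) in 10 mM lithium cacodylate pH 7.4, with or without 10 mM KCl, by heating at 95 °C for 5 min then slow cooling.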

Quadruplex DNA [5] = assay: as §3, with “AR1 template G-quadruplex” for “TTTTTAGTGAGAGTGAGAGAGAGAGTGAGAGTGAGAGTGATTTTTCTGCATATAAGCAGCTGCTTTTTGCC”; type: nucleic-acid assay; procedure, shortened: as §4
Quadruplex DNA [6] = assay: Stabilization of AR G-quadruplex oligonucleotide in human PC3 cells assessed as up-regulation of WNT1 mRNA expression at IC50 after 48 hrs by RT-PCR analysis; type: cell-based
Procedure, shortened: (§5)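 PC-3 cells (RPMI-1640, 10% fetal calf serum) exposed at an equitoxic concentration. Expression of 92 cancer-mechanism genes measured on TaqMan Arrays. Change versus untreated cells computed by 2−ΔΔCt, with RNaseP as normalizer.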

DU-145 [7] = assay: Cytotoxicity against human DU145 cells assessed as reduction in cell viability after 48 hrs by MTS assay; type: functional, cell-based; conditions: DU-145, 48 h
Procedure, shortened: (§6)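 Cells kept in RPMI-1640 with 10% fetal calf serum, 37 °C, 5% CO2. Seeded, after 24 h treated with 0.0001, 0.001, 0.01, 0.1, 1 and 10 μM compound (DMSO stocks freshly diluted in medium) for 48 h. MTS added 4 h, absorbance 490 nm; IC50 from curves of % viability inhibition versus DMSO-treated cells against log concentration.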

Quadruplex DNA [8] = assay: Stabilization of 5'-FAM/3'-TAMRA labelled AR1 G-quadruplex oligonucleotide (unknown origin) assessed as change in melting temperature t1/2 at 1 uM after 16 hrs in presence of 100 mM K+ by FRET assay; type: nucleic-acid assay; procedure, shortened: as §1
DU-145 [9] = assay: Effect on JUN mRNA expression in human DU145 cells at IC50 after 48 hrs by RT-PCR analysis; type: functional, cell-based; procedure, shortened: as §2
Quadruplex DNA [10] = assay: Stabilization of AR G-quadruplex oligonucleotide in human 22Rv1 cells assessed as down-regulation of CCNE1 mRNA expression at IC50 after 48 hrs by RT-PCR analysis; type: cell-based; procedure, shortened: as §2
Quadruplex DNA [11] = assay: Stabilization of AR G-quadruplex oligonucleotide in human 22Rv1 cells assessed as down-regulation of BCL2 mRNA expression at IC50 after 48 hrs by RT-PCR analysis; type: cell-based; procedure, shortened: as §2
Quadruplex DNA [12] = assay: Stabilization of AR G-quadruplex oligonucleotide in human 22Rv1 cells assessed as down-regulation of MAX mRNA expression at IC50 after 48 hrs by RT-PCR analysis; type: cell-based; procedure, shortened: as §2
Quadruplex DNA [13] = assay: Stabilization of AR G-quadruplex oligonucleotide in human 22Rv1 cells assessed as regulation of AKT1 mRNA expression at IC50 after 48 hrs by RT-PCR analysis; type: cell-based; procedure, shortened: as §2
CWR22R [14] = assay: Effect on c-MYC mRNA expression in human 22Rv1 cells at IC50 after 48 hrs by RT-PCR analysis; type: functional, cell-based; procedure, shortened: as §2
Quadruplex DNA [15] = assay: Stabilization of AR G-quadruplex oligonucleotide in human PC3 cells assessed as down-regulation of BAX mRNA expression at IC50 after 48 hrs by RT-PCR analysis; type: cell-based; procedure, shortened: as §5
CWR22R [16] = assay: Cytotoxicity against human 22Rv1 cells expressing full length androgen receptor H875Y point mutant assessed as reduction in cell viability after 48 hrs by MTS assay; type: functional, cell-based; conditions: 22Rv1, 48 h; procedure, shortened: as §6
CWR22R [17] = assay: Synergistic cytotoxicity against human 22Rv1 cells expressing full length androgen receptor H875Y point mutant assessed as combination index for reduction in cell viability measured at ED75 Enzalutamide at 0.001 to 0.1 uM after 72 hrs by MTS assay based Chou and Talay's plot analysis; type: functional
Procedure, shortened: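 Cells in RPMI-1640 with 10% fetal calf serum were exposed to ligand (0.001−0.1 μM) plus enzalutamide (0.5−50 μM) at a fixed ratio, five concentrations, for 72 h at 37 °C, 5% CO2. Viability read by MTS absorbance at 490 nm after 4 h. Combination index computed at ED50 and ED75 by the Chou–Talalay method.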

Quadruplex DNA [18] = assay: Stabilization of AR G-quadruplex oligonucleotide in human 22Rv1 cells assessed as reduction in AR-Vs protein level by immunoblotting assay; type: cell-based
DU-145 [19] = assay: Effect on c-MYC mRNA expression in human DU145 cells at IC50 after 48 hrs by RT-PCR analysis; type: functional, cell-based; procedure, shortened: as §2
Quadruplex DNA [20] = assay: Stabilization of AR G-quadruplex oligonucleotide in human 22Rv1 cells assessed as down-regulation of CCND1 mRNA expression at IC50 after 48 hrs by RT-PCR analysis; type: cell-based; procedure, shortened: as §2
Quadruplex DNA [21] = assay: Stabilization of AR3 G-quadruplex oligonucleotide (unknown origin) assessed as melting temperature at 16 uM after 16 hrs in presence of 100 mM K+ by CD spectra analysis (reference value: 78.8 +/- 1.7 degreeC); type: nucleic-acid assay
Quadruplex DNA [22] = assay: Stabilization of AR G-quadruplex oligonucleotide in human 22Rv1 cells assessed as reduction in cyclin D1 protein level at IC50 after 48 hrs by Western immunoblot assay; type: cell-based
[23] = Stabilization of AGTGAGAGTGAGAGAGAGAGTGAGAGTGAGAGTGA/TCACTCTCACTCTCACTCTCTCTCTCACTCTCACT dsDNA (unknown origin) assessed as change in melting temperature at 16 uM after 16 hrs in presence of 100 mM K+ by CD spectra analysis
Procedure, shortened: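 CD: oligos at 4 μM final in 10 mM lithium cacodylate pH 7.4, 100 mM KCl, annealed 95 °C 5 min then 4 h room temperature; duplex from equimolar strands. Ligand 16 μM final, 16 h room temperature. Spectra 230−320 nm, 5 mm cell, two scans averaged at 20 °C, buffer-subtracted; melting from spectra 20−90 °C in 5 °C steps.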

ΔTm (Quadruplex DNA [1]): 31 °C
inhibition [4]: inactive
inhibition (Quadruplex DNA [5]): Active
ΔTm (Quadruplex DNA [8]): 20.5 °C
Tm (Quadruplex DNA [21]): > 90 °C
ΔTm [23]: 2.7 °C
Compound: CN(C)CCCn1c(=O)c2ccc3c(=O)n(CCCN(C)C)c(=O)c4c5[nH]c6ccccc6[nH]c5c(c1=O)c2c34.Cl.Cl
Activity (Quadruplex DNA [2]): Active
Activity (CWR22R [3]): inactive
Activity (Quadruplex DNA [6]): Active
IC50 (DU-145 [7]): 80 nM
Activity (DU-145 [9]): inactive
Activity (Quadruplex DNA [10]): Active
Activity (Quadruplex DNA [11]): Active
Activity (Quadruplex DNA [12]): Active
Activity (Quadruplex DNA [13]): Active
Activity (CWR22R [14]): inactive
Activity (Quadruplex DNA [15]): Active
IC50 (CWR22R [16]): 10 nM
CI (CWR22R [17]): <1
Activity (Quadruplex DNA [18]): Active
Activity (DU-145 [19]): inactive
Activity (Quadruplex DNA [20]): Active
Activity (Quadruplex DNA [22]): Active

Reference: ChEMBL document CHEMBL4411261, “Down-Regulation of the Androgen Receptor by G-Quadruplex Ligands Sensitizes Castration-Resistant Prostate Cancer Cells to Enzalutamide” (J Med Chem, 2018)
